≈ marks a conversion by molar mass, not a printed value.
Key:
Format in all cases: functional
[1] = tested on: Staphylococcus epidermidis; assay: Antibacterial activity against methicillin-susceptible Staphylococcus epidermidis 07T202 by broth microdilution method
Procedure, shortened: (§1)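 Strains were ATCC reference strains or clinical isolates from China's national antimicrobial resistance surveillance network (MOHNARIN). In vitro activity was measured by broth microdilution following NCCLS recommendations. Results are reported as minimum inhibitory concentration (MIC) in mg/L.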

Streptococcus pneumoniae [2] = assay: Antibacterial activity against erythromycin-susceptible Streptococcus pneumoniae 07H252 by broth microdilution method; procedure, shortened: as §1
Streptococcus pyogenes [3] = assay: Antibacterial activity against erythromycin-susceptible Streptococcus pyogenes 07U084 by broth microdilution method; procedure, shortened: as §1
[4] = tested on: Staphylococcus epidermidis; assay: Antibacterial activity against methicillin-susceptible Staphylococcus epidermidis 07C134 by broth microdilution method
Procedure, shortened: (§2)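 Clinical isolates were supplied by China's Ministry of Health National Antimicrobial Resistance Investigation Net (MOHNARIN). Activity was reported as minimum inhibitory concentration (MIC), determined by broth microdilution following NCCLS recommendations.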

Haemophilus influenzae [5] = assay: Antibacterial activity against erythromycin-susceptible Haemophilus influenzae 07O394 by broth microdilution method; procedure, shortened: as §1
Streptococcus pneumoniae [6] = assay: Antibacterial activity against erythromycin-resistant Streptococcus pneumoniae 07D201 by broth microdilution method; procedure, shortened: as §2
[7] = tested on: Staphylococcus epidermidis; assay: Antibacterial activity against methicillin-resistant Staphylococcus epidermidis 07R066 by broth microdilution method; procedure, shortened: as §2
Streptococcus pyogenes [8] = assay: Antibacterial activity against erythromycin-susceptible Streptococcus pyogenes 07U086 by broth microdilution method; procedure, shortened: as §1
[9] = tested on: Staphylococcus epidermidis; assay: Antibacterial activity against methicillin-resistant Staphylococcus epidermidis 07A066 by broth microdilution method; procedure, shortened: as §2
Streptococcus pyogenes [10] = assay: Antibacterial activity against erythromycin-resistant Streptococcus pyogenes 01-533 by broth microdilution method; procedure, shortened: as §2
Staphylococcus aureus [11] = assay: Antibacterial activity against methicillin-susceptible Staphylococcus aureus ATCC 29213 by broth microdilution method; procedure, shortened: as §1
Streptococcus pyogenes [12] = assay: Antibacterial activity against erythromycin-resistant Streptococcus pyogenes 03-233 by broth microdilution method; procedure, shortened: as §2
Haemophilus influenzae [13] = assay: Antibacterial activity against erythromycin-susceptible Haemophilus influenzae 07O114 by broth microdilution method; procedure, shortened: as §1
Haemophilus influenzae [14] = assay: Antibacterial activity against erythromycin-susceptible Haemophilus influenzae ATCC 49247 by broth microdilution method; procedure, shortened: as §1
Haemophilus influenzae [15] = assay: Antibacterial activity against erythromycin-susceptible Haemophilus influenzae 07O339 by broth microdilution method; procedure, shortened: as §1
Streptococcus pneumoniae [16] = assay: Antibacterial activity against erythromycin-resistant Streptococcus pneumoniae 07P390 by broth microdilution method; procedure, shortened: as §2
Staphylococcus aureus [17] = assay: Antibacterial activity against methicillin-susceptible Staphylococcus aureus ANS46 by broth microdilution method; procedure, shortened: as §1
Streptococcus pneumoniae [18] = assay: Antibacterial activity against erythromycin-susceptible Streptococcus pneumoniae ATCC 49619 by broth microdilution method; procedure, shortened: as §1

SMILES	MIC [1]	MIC (Streptococcus pneumoniae [2])	MIC (Streptococcus pyogenes [3])	MIC [4]	MIC (Haemophilus influenzae [5])	MIC (Streptococcus pneumoniae [6])	MIC [7]	MIC (Streptococcus pyogenes [8])	MIC [9]	MIC (Streptococcus pyogenes [10])	MIC (Staphylococcus aureus [11])	MIC (Streptococcus pyogenes [12])	MIC (Haemophilus influenzae [13])	MIC (Haemophilus influenzae [14])	MIC (Haemophilus influenzae [15])	MIC (Streptococcus pneumoniae [16])	MIC (Staphylococcus aureus [17])	MIC (Streptococcus pneumoniae [18])
CC[C@H]1OC(=O)[C@H](C)C(=O)[C@H](C)[C@@H](O[C@@H]2O[C@H](C)C[C@H](N(C)C)[C@H]2O)[C@@](C)(OC)C[C@@H](C)C(=O)[C@H](C)[C@H]2N(CCCSc3nc(-c4cccnc4)c[nH]3)C(=O)O[C@]12C	32 µg/mL (≈ 38.6 µM)	0.25 µg/mL (≈ 0.301 µM)	0.031 µg/mL (≈ 0.0373 µM)	0.125 µg/mL (≈ 0.151 µM)	2 µg/mL (≈ 2.41 µM)	4 µg/mL (≈ 4.82 µM)	0.125 µg/mL (≈ 0.151 µM)	0.031 µg/mL (≈ 0.0373 µM)	0.125 µg/mL (≈ 0.151 µM)	0.125 µg/mL (≈ 0.151 µM)	0.125 µg/mL (≈ 0.151 µM)	1 µg/mL (≈ 1.2 µM)	2 µg/mL (≈ 2.41 µM)	2 µg/mL (≈ 2.41 µM)	2 µg/mL (≈ 2.41 µM)	0.031 µg/mL (≈ 0.0373 µM)	> 32 µg/mL	0.062 µg/mL (≈ 0.0747 µM)
CC[C@H]1OC(=O)[C@H](C)C(=O)[C@H](C)[C@@H](O[C@@H]2O[C@H](C)C[C@H](N(C)C)[C@H]2O)[C@@](C)(OC)C[C@@H](C)C(=O)[C@H](C)[C@H]2N(CCCSc3nccc(C)n3)C(=O)O[C@]12C	> 32 µg/mL	8 µg/mL (≈ 10.3 µM)	0.125 µg/mL (≈ 0.16 µM)	0.25 µg/mL (≈ 0.321 µM)	8 µg/mL (≈ 10.3 µM)	> 32 µg/mL	0.25 µg/mL (≈ 0.321 µM)	0.125 µg/mL (≈ 0.16 µM)	0.5 µg/mL (≈ 0.642 µM)	2 µg/mL (≈ 2.57 µM)	0.5 µg/mL (≈ 0.642 µM)	2 µg/mL (≈ 2.57 µM)	8 µg/mL (≈ 10.3 µM)	8 µg/mL (≈ 10.3 µM)	8 µg/mL (≈ 10.3 µM)	0.25 µg/mL (≈ 0.321 µM)	> 32 µg/mL	0.062 µg/mL (≈ 0.0796 µM)
CC[C@H]1OC(=O)[C@H](C)C(=O)[C@H](C)[C@@H](O[C@@H]2O[C@H](C)C[C@H](N(C)C)[C@H]2O)[C@@](C)(OC)C[C@@H](C)C(=O)/C(C)=C/[C@]1(C)OC(=O)NCCCSc1nc2ccccc2o1	> 16 µg/mL	16 µg/mL (≈ 19.9 µM)	2 µg/mL (≈ 2.49 µM)	4 µg/mL (≈ 4.98 µM)	> 16 µg/mL	> 16 µg/mL	4 µg/mL (≈ 4.98 µM)	2 µg/mL (≈ 2.49 µM)	4 µg/mL (≈ 4.98 µM)	> 16 µg/mL	4 µg/mL (≈ 4.98 µM)	> 16 µg/mL	> 16 µg/mL	> 16 µg/mL	> 16 µg/mL	> 16 µg/mL	> 16 µg/mL	2 µg/mL (≈ 2.49 µM)
CC[C@H]1OC(=O)[C@H](C)C(=O)[C@H](C)[C@@H](O[C@@H]2O[C@H](C)C[C@H](N(C)C)[C@H]2O)[C@@](C)(OC)C[C@@H](C)C(=O)[C@H](C)[C@H]2N(CCCSc3nnnn3-c3ccccc3)C(=O)O[C@]12C	> 32 µg/mL	1 µg/mL (≈ 1.2 µM)	0.125 µg/mL (≈ 0.15 µM)	0.5 µg/mL (≈ 0.602 µM)	32 µg/mL (≈ 38.5 µM)	> 32 µg/mL	0.25 µg/mL (≈ 0.301 µM)	0.125 µg/mL (≈ 0.15 µM)	0.5 µg/mL (≈ 0.602 µM)	2 µg/mL (≈ 2.41 µM)	0.25 µg/mL (≈ 0.301 µM)	> 32 µg/mL	16 µg/mL (≈ 19.3 µM)	16 µg/mL (≈ 19.3 µM)	32 µg/mL (≈ 38.5 µM)	0.5 µg/mL (≈ 0.602 µM)	> 32 µg/mL	0.125 µg/mL (≈ 0.15 µM)
CC[C@H]1OC(=O)[C@H](C)C(=O)[C@H](C)[C@@H](O[C@@H]2O[C@H](C)C[C@H](N(C)C)[C@H]2O)[C@@](C)(OC)C[C@@H](C)C(=O)[C@H](C)[C@H]2N(CCCSc3nncs3)C(=O)O[C@]12C	> 16 µg/mL	2 µg/mL (≈ 2.59 µM)	0.062 µg/mL (≈ 0.0804 µM)	0.25 µg/mL (≈ 0.324 µM)	2 µg/mL (≈ 2.59 µM)	> 16 µg/mL	0.5 µg/mL (≈ 0.648 µM)	0.062 µg/mL (≈ 0.0804 µM)	0.25 µg/mL (≈ 0.324 µM)	1 µg/mL (≈ 1.3 µM)	0.25 µg/mL (≈ 0.324 µM)	> 16 µg/mL	2 µg/mL (≈ 2.59 µM)	2 µg/mL (≈ 2.59 µM)	2 µg/mL (≈ 2.59 µM)	0.5 µg/mL (≈ 0.648 µM)	> 16 µg/mL	≤ 0.016 µg/mL
CC[C@H]1OC(=O)[C@H](C)C(=O)[C@H](C)[C@@H](O[C@@H]2O[C@H](C)C[C@H](N(C)C)[C@H]2O)[C@@](C)(OC)C[C@@H](C)C(=O)[C@H](C)[C@H]2N(CCCSc3nc(C)cc(C)n3)C(=O)O[C@]12C	> 32 µg/mL	2 µg/mL (≈ 2.52 µM)	0.125 µg/mL (≈ 0.158 µM)	0.5 µg/mL (≈ 0.63 µM)	8 µg/mL (≈ 10.1 µM)	> 32 µg/mL	0.5 µg/mL (≈ 0.63 µM)	0.125 µg/mL (≈ 0.158 µM)	0.5 µg/mL (≈ 0.63 µM)	2 µg/mL (≈ 2.52 µM)	0.5 µg/mL (≈ 0.63 µM)	> 32 µg/mL	8 µg/mL (≈ 10.1 µM)	4 µg/mL (≈ 5.04 µM)	4 µg/mL (≈ 5.04 µM)	1 µg/mL (≈ 1.26 µM)	> 32 µg/mL	0.062 µg/mL (≈ 0.0782 µM)

From ChEMBL document CHEMBL1649395, “Synthesis and antibacterial activity of novel ketolides with 11,12-sulfur contained aryl alkyl side chains” (2011)
